EBV gp42 block = EBV gp42 inhibition. Q1HVG2. Fluorescence polarization binding assay, mP read-out. inhibition, % (tested at 21.74 µM). 220,000 compounds, 0.42% hits. AID 1085; in the data active means inhibition above about 50%
GRK2 aptamer HTS = inhibitors of human GRK2 displacing RNA aptamer; AID 488847; P25098; 330,000 compounds, 0.59% hits; inhibition of aptamer binding, % at 10 µM; bead flow cytometry, FAM-aptamer displacement from GRK2;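 active means inhibition of aptamer binding above 40%, roughly 3 SD of noise, on plates passing a quality check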;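 further: median bead fluorescence of bound FAM aptamer so fluorescent compounds give negative values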
MEX-5 binding = C. elegans MEX-5 TCR-2 RNA binding activity | Q9XUB2 | MEX-5/FITC-TCR2 RNA binding, fluorescence polarization; stronger effect = lower value | activity score (negative = inhibition of binding), % at 10 µM | 300,000 compounds, 0.38% hits | AID 1832;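 active means inhibition past about -25% in most replicates, and total fluorescence under double the plate's negative control median, limit read from the data; inconclusive means replicates evenly split on the limit, or fluorescence at least double controls; inactive means too little inhibition in most replicates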
Target sequence (Q9XUB2 whole entry, looked up): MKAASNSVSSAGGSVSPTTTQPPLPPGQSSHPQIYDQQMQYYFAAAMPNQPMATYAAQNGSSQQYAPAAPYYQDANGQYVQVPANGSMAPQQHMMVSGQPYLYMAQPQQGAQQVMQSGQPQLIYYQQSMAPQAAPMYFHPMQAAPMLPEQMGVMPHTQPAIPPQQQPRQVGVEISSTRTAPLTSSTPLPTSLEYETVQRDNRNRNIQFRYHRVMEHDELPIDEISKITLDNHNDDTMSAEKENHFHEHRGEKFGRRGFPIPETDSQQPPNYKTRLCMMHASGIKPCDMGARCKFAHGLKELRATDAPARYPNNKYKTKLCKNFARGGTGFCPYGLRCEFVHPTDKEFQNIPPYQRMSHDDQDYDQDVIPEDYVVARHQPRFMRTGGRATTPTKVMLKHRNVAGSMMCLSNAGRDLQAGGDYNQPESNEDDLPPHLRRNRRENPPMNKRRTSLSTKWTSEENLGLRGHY
Keap1 Nrf2 FP = inhibitors of human Keap1-Nrf2 protein-protein interaction; AID 504523; 340,000 compounds, 0.15% hits; inhibition, % at 9.4 µM; Keap1 Kelch-Nrf2 peptide fluorescence polarization, 1536-well; in the data active means inhibition above about 12%; inconclusive means no clear call, values can overlap the other calls; inactive means below about 7.3%;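 further: human Keap1 Kelch domain with fluorescein labeled Nrf2 9mer peptide probe; higher means more block of Keap1 binding to Nrf2 peptide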
T cell modulator = modulates CD8 T cell binding to vesicles | 2C CD8+ T cell-vesicle binding, flow cytometry; stronger effect = lower value | response (vesicle binding), % at 7 µM | 330,000 compounds, 0.068% hits | AID 2052;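 active means response, share of CD8 T cells binding vesicles, and their 90th percentile fluorescence all below set limits, cut at about 80% in these data, passing the limit was not always enough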;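 further: values below 100% mean blocked vesicle binding to the CD8+ T cells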
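Benchmarks: naked versus QL9-loaded vesicles / Assay system: purified 2C TCR transgenic mouse naive CD8+ T cells / Technique: high-throughput flow cytometry with anti-B7-1 and anti-CD8 staining / Timing: Cell–vesicle co-incubation 1.5 h at 37 °C, staining 20 min on ice / Read-out: percent CD8+ FL2 mean versus row control / Probe or stimulus: QL9-loaded Drosophila micro-vesicles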
LANA DNA inh = inhibitors of KSHV LANA C-terminal domain DNA binding. MBP-C-LANA/FAM-LBS DNA binding, fluorescence polarization. 340,000 compounds, 0.078% hits. inhibition, % at 9 µM;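 active means highest replicate inhibition at or above 60% at 9 µM, even if other replicates fall short; inactive means all replicates below 60% inhibition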
GRK2 CP1 = confirmation of human GRK2 inhibitors displacing RNA aptamer | shares compounds with GRK2 aptamer HTS | bead-bound GRK2, FAM-aptamer displacement, flow cytometry | aptamer displacement, % at 10 µM | 2,000 compounds, 4% hits | AID 504451;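 active means aptamer displacement above 40%, near three times the noise of non-fluorescent compounds, on plates passing quality checks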;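 further: negative values mostly reflect intrinsic compound fluorescence rather than true enhancement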
Aptamer quench 1 = fluorescent aptamer quenching in GRK2 counter-screen dose response; shares compounds with GRK2 aptamer HTS; Fluorescent RNA aptamer beads, flow cytometry; stronger effect = higher value; fluorescence change (kMESF span), kMESF (concentration not given with the values); 110 tested, under 10 active; AID 504521;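 active means compounds whose bead fluorescence drops by more than 37 kMESF across the dose range, marking them as dye quenchers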
Aptamer quench SP = aptamer fluorescence quenching in GRK2 counter-screen; fluorescence response (% of DMSO), % at 10 µM; 2,000 tested, under 10 active; AID 504580; Carboxyfluorescein RNA aptamer on beads, flow cytometry quenching; stronger effect = lower value; shares compounds with GRK2 aptamer HTS;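 active means compounds that quench the bead-bound fluorescent RNA probe, cutting fluorescence to under half of the solvent control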;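 further: counterscreen run without GRK2 so only probe quenching by compound is measured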
DNA intercal 2 = counter-screen for C-LANA inhibitors: DNA intercalators; 20 tested, under 10 active; Acridine orange-DNA displacement, fluorescence polarization; shares compounds with LANA DNA inh; AC50, µM (highest dose often 35 µM);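 active means signal drop with an AC50 no more than ten times the top valid dose; inconclusive means flat curve with 30 to 70% inhibition, or poor fit; inactive means no drop, flat response, or AC50 above the limit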
Keap1 TSA = Keap1 (human) Kelch domain binding; AID 651823; max delta Tm, degrees C; 400 compounds, 8% hits; shares compounds with Keap1 Nrf2 FP; Keap1 Kelch thermal shift, delta Tm; stronger effect = higher value; in the data active means max delta Tm above about 0.48 degrees C
Sypro dye melt = dye artifact in Keap1 thermal shift counter-screen; shares compounds with Keap1 Nrf2 FP; Sypro Orange dye-only thermal melt, no protein, delta Tm; top dose 26 µM; delta Tm, degrees C (test concentration not listed); 140 tested, under 10 active; AID 651858;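 active means at highest dose tested, delta Tm positive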
Of the large screens only hits and unclear results are named; the others gave an inactive call (follow-up assays come after a bar, where shown). Rows were chosen to be rich in hits. Some 1.3% of all compounds tested hit in one or more screens of this group.

CCC(=O)Oc1ccc2c(c1)O/C(=C\c1ccco1)C2=O	none | DNA intercal 2 inactive
O=c1[nH]c(=S)[nH]c2nc(-c3ccccc3)cnc12	none (no result: EBV gp42 block)
O=C(O)CCCCCn1c(SCC(=O)c2ccc(O)c(O)c2)nc2ccsc2c1=O	MEX-5 binding -27 | DNA intercal 2 inactive
COC(=O)c1ccccc1NC(=O)CCS(=O)(=O)c1ccc(Br)cc1	EBV gp42 block 75 (no result: GRK2 aptamer HTS, T cell modulator) | DNA intercal 2 inactive
O=C(O)C1Nc2ccc(Br)cc2C2C=CCC12 (stereo unspecified)	GRK2 aptamer HTS 77, MEX-5 binding -30, LANA DNA inh 69 (no result: EBV gp42 block) | DNA intercal 2 inactive
O=C(O)CCNc1ccc(NCCC(=O)O)c2c1C(=O)c1ccccc1C2=O	GRK2 aptamer HTS 42, MEX-5 binding -55, Keap1 Nrf2 FP 13 (no result: EBV gp42 block) | GRK2 CP1 inactive | Aptamer quench SP inactive | Keap1 TSA 0.63 | Sypro dye melt inactive
CCCNC(=O)Cn1c(=O)/c(=C\c2ccc(-c3ccc([N+](=O)[O-])cc3)o2)s/c1=C\C(=O)C(C)(C)C	none
Cc1ccc(S(=O)(=O)NCC2COc3ccccc3O2)cc1 (stereo unspecified)	none
CSc1ccc(/C=N/Nc2cccc(C(=O)O)c2)cc1	LANA DNA inh 78 (no result: GRK2 aptamer HTS, MEX-5 binding, T cell modulator) | DNA intercal 2 inactive
C[C@H](CO)N1C[C@H](C)[C@@H](CN(C)C(=O)Nc2ccccc2)Oc2ccc(NS(=O)(=O)c3ccccc3)cc2C1=O	none (no result: EBV gp42 block, MEX-5 binding)
N/C(Cc1cccc2ccccc12)=N\O	Keap1 Nrf2 FP 17 (no result: LANA DNA inh) | Keap1 TSA inactive | Sypro dye melt inactive
CC(Oc1cccnc1[N+](=O)[O-])C(=O)N1CCc2ccccc21 (stereo unspecified)	none (no result: EBV gp42 block, MEX-5 binding) | GRK2 CP1 inactive | Aptamer quench SP inactive
Cc1ccc(CN=C(Nc2ccccc2)NC2CCCCC2)cc1	none
C=CCn1ccc(=NC=C(C#N)C#N)c2ccccc21	MEX-5 binding -75, Keap1 Nrf2 FP 130 | Keap1 TSA inactive
CCN(Cc1ccccc1)C(=O)COC(=O)c1c(C)nsc1NC	none (no result: EBV gp42 block, MEX-5 binding)
Cc1ccc(NC(=O)/C(C#N)=C(\N)C(Cl)(Cl)Cl)nc1	EBV gp42 block 137, MEX-5 binding inconclusive, Keap1 Nrf2 FP 38 | Keap1 TSA inactive
NS(=O)(=O)c1cc(C(=O)NC2CCSc3ccccc32)ccc1Cl (stereo unspecified)	GRK2 aptamer HTS 51, MEX-5 binding inconclusive, Keap1 Nrf2 FP 20, LANA DNA inh 90 (no result: EBV gp42 block) | GRK2 CP1 inactive | Aptamer quench SP inactive | Keap1 TSA inactive | Sypro dye melt inactive
O=C1/C(=C/c2ccco2)Oc2c1ccc(O)c2CN1CCCCC1	EBV gp42 block 51, MEX-5 binding inconclusive, LANA DNA inh 66 | DNA intercal 2 30µM
CCOc1ccccc1Oc1cn[nH]c1-c1ccc(OCC(=O)NN)cc1O	none (no result: EBV gp42 block)
Cc1cccc(C)c1NC(=O)CSc1nnc(-c2ccco2)c(-c2ccco2)n1	GRK2 aptamer HTS 47, Keap1 Nrf2 FP 46, LANA DNA inh 105 | GRK2 CP1 inactive | Aptamer quench SP inactive | Keap1 TSA inactive | Sypro dye melt inactive
COc1ccccc1N1CCN(/N=C/c2ccc([N+](=O)[O-])cc2)CC1	none (no result: EBV gp42 block)
CC(C)C(C(=O)O)N1C(=O)/C(=C/C=C/c2ccco2)SC1=S (stereo unspecified)	GRK2 aptamer HTS 95, MEX-5 binding -35, Keap1 Nrf2 FP 13, LANA DNA inh 107 | GRK2 CP1 55 | Aptamer quench 1 inactive | Aptamer quench SP inactive | Keap1 TSA 0.91

Source: PubChem
